Laboratory results taken from ChEMBL document CHEMBL4513216, “Probing the Open Global Health Chemical Diversity Library for Multistage-Active Starting Points for Next-Generation Antimalarials” (ACS Infect Dis, 2020).

Experiment: Toxicity liver stage against HepG2, at 10uM
Format: cell-based
Design: test concentration 10 uM, cell line HepG2-A16-CD81EGFP
Conditions: human, HepG2-A16-CD81EGFP cells; read-out: INHIBITION
Procedure, shortened: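 Uninfected HepG2-A16-CD81EGFP cells, 3 × 10^3 per well, 1536-well, plated on prespotted compound at 10 μM final, parasite-free screening media added to match infected plates; puromycin 10 μM positive, DMSO 0.5% negative; run in parallel with 48 h PbLuc assay at 37 °C, 5% CO2; viability by CellTiter-Glo luminescence, normalized to controls.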

Structure (SMILES) | cytotoxicity at 10 µM [%]
O=C(CN1CCc2ccccc2C1)NCc1ccco1 | 6.32
O[C@H]1COCCN(Cc2cccc3c2OCO3)C1 | -3.04
CO[C@H]1COCCN(C(=O)c2ccc(F)cc2)C1 | 0.287
CCOCc1nc(N2CCCC2)sc1C(=O)NCc1ccco1 | -1.89
CCOCCCNC(=O)C1(C)CCC(=O)N1c1ccccc1OC (stereo not drawn) | 2.89
CN1CCCN(c2ncnc(N3CCOCC3)c2N)CC1 | 1.08
CN1CC[C@H](N(Cc2ccccc2)Cc2ccccc2)C[C@H](O)C1 | -5.96
COC1CCN(C(=O)COC(C)=O)CC(=O)N(C)c2ccccc21 (stereo not drawn) | 3.17
O=C(CNC(=O)c1c[nH]c2ccccc12)NCCCn1ccnc1 | -11.1
CCN1C(=O)CCCC12CCCN(C(=O)c1ccoc1C)C2 (stereo not drawn) | -11.8
O=C1CCCN1Cc1ncn2c1CN(C(=O)Cc1cccs1)CCC2 | 5.26
COc1ccc(-n2nnc(C(=O)O)c2-c2ccccn2)cc1 | 13.7
O=C(CCS(=O)(=O)c1ccccc1)NCCCn1cccn1 | 12
CC(=O)N1CCC(c2ncc(C(=O)Nc3ccc(F)cc3)c(C)n2)CC1 | 7.29
C[C@]1(O)CCN(Cc2c[nH]cn2)C[C@@H]1Oc1cccc(F)c1 | -5.72
O=C(c1ccc2c(c1)CCC2)N1CC[C@H](O)[C@]2(CCCO2)C1 | -8.97
Cc1ccc(C(=O)Nc2ccc3c(c2)N(C)CCN(C)C3)c(=O)[nH]1 | -2.17
CS(=O)(=O)NC1CCN(C(=O)CCC2CCCO2)CC1 (stereo not drawn) | -0.367
Cn1ccnc1CNC1CCCOc2c1ccc1ccccc21 (stereo not drawn) | 13.3
CCc1nc2n(n1)CC(NCC1=Cc3ccc(OC)cc3OC1)CC2 (stereo not drawn) | 4.02
CCNC(=O)CN(CC)C(=O)c1csc(Cc2ccccc2F)n1 | 7.6

Structure (SMILES) | cytotoxicity at 10 µM [%]
COC(=O)C(NC(=O)c1cc(C)ccc1C)c1cccnc1 (stereo not drawn) | -39.7
CNS(=O)(=O)c1ccc(CNC(=O)NCc2cc[nH]n2)cc1 | 1.91
CCN(CC)CCCC(C)NC(=O)c1ccccc1-n1cccn1 (stereo not drawn) | 15.9
CCOCCC(=O)NCC(C)c1ccsc1 (stereo not drawn) | 15.1
CC(NC(=O)COc1ccccc1I)C1CC1 (stereo not drawn) | 2.72
CN1CCC(C(=O)N2CCCN(c3cccnn3)CC2)C1 (stereo not drawn) | -8.82
Cc1cc(CNc2ccc(CC(=O)N(C)c3ccccc3)cc2)no1 | -13.9
Cc1ccc(CNCc2c(C)nn(C)c2N(C)C)cn1 | 4.65
O=C(NC1(c2nnn(CC3CCCO3)n2)CCCC1)c1ccccc1 (stereo not drawn) | 13.2
O=C(CN1CCCC1Cn1cncn1)Nc1nccs1 (stereo not drawn) | 4.1
Cn1cc(NC(=O)CCCc2cccs2)c(=O)n(C)c1=O | 5.55
CCOC(C(=O)N1CCn2c(CC)nnc2C1)c1ccccc1 (stereo not drawn) | 4.48
O=C(c1cccnc1O)N(CCO)Cc1cc(Br)ccc1F | 6.27
CC1(C)CN=C(N2CCN(CC3CCOC3)CC2)S1 (stereo not drawn) | 11.7
CC(Cn1cccn1)NCC(=O)N(C)Cc1ccsc1 (stereo not drawn) | -7.32
CC(=O)NCCc1ccc(S(=O)(=O)Nc2ccc(C)c(F)c2)s1 | 5.72
CSCc1cc(C(=O)NC2(C#N)CC2)ccc1F | -10.5
COc1ccccc1N1CCN(Cc2cnc3c(c2)c(C)nn3C)CC1 | -0.949
Cc1nc(CNC(=O)Nc2ccc3c(c2)CCCN3C)sc1C | -3.68
CCOC(=O)C1CCN(C(=O)Cc2c(C)nc(C)[nH]c2=O)CC1 | 16.6
CCNC(=O)NC(=O)CN1CCOC(c2ccccc2Cl)C1 (stereo not drawn) | 6.58

Structure (SMILES) | cytotoxicity at 10 µM [%]
O=C(Nc1ccccn1)NC(CCCO)c1ccccc1 (stereo not drawn) | 3.72
Cc1occc1C(=O)Nc1cc(N2CCNC2=O)ccc1Cl | 8.56
CNc1nc(CNC(=O)Nc2ccccc2OC(C)C)cs1 | -12.1
Cn1nc(CNc2ncccn2)c2c1CN(c1cnccn1)CC2 | -107
O=S(=O)(C1CC1)N1CCc2ncnc(N3CCOCC3)c2CC1 | -109
O=S(=O)(C1CC1)N1CCC2(COCc3cnc(-c4cccnc4)nc32)C1 (stereo not drawn) | -115
Cn1cc(C2COC3(CCN(C(=O)c4cccc(O)c4)CC3)C2)cn1 (stereo not drawn) | -73.3
OCC1(CCOc2ccccc2)CCN(c2ccc(Cl)cn2)CC1 | -43.4
O=C1NCCCc2[nH]c(Cc3cccc(Cl)c3)nc21 | 13
Cc1cc(N2CCN(Cc3ccccc3)CC(O)C2)nc(N)n1 (stereo not drawn) | 1.06
Cc1cccn2c(CNC(C)CCn3cccn3)cnc12 (stereo not drawn) | 21.6
CC(C)N1CCC(CC(=O)NCC2OCCc3ccccc32)CC1 (stereo not drawn) | -4.65
COCc1cc(NCCc2ccc(OC)cc2)n2nccc2n1 | 0.266
CN(Cc1cc(C(C)(C)C)n[nH]1)C(=O)CCC(=O)NC1CCCC1 | -2.12
O=C(O)c1ccc(N2CCC(Oc3cccc(F)c3)CC2)nc1 | -60.7
O=C(NN1CCCc2ccccc21)c1c[nH]c(=O)[nH]1 | 8.73
CC(=O)NCc1cc2n(n1)CCN(Cc1cc(-c3ccccc3)no1)C2 | 7.12
Cc1cc(C)n(-c2ccc(C(=O)NCC(CO)Cc3ccco3)cc2)n1 (stereo not drawn) | 3.62
Cc1nc(S(=O)(=O)N2CCc3[nH]nc(CCC(C)C)c3C2)cn1C | 10.2
CCCOC1CCCN(C(=O)c2ccnnc2)C1 (stereo not drawn) | -20.6
CCc1ocnc1C(=O)N1CCC2(CCCN(CC(C)(C)C)C2=O)C1 (stereo not drawn) | 7.79

Structure (SMILES) | cytotoxicity at 10 µM [%]
O=C1CCCc2occ(C(=O)N3CCCC4(CCNC4)C3)c21 (stereo not drawn) | 9.15
CC(=O)Nc1ccc(Cl)c(C(=O)N(C)C(C)c2ccncn2)c1 (stereo not drawn) | -42.6
Cc1n[nH]c(C)c1C1COCCN1C(=O)c1ccc2c(c1)CCO2 (stereo not drawn) | -4.01
CCC1CN(C(=O)c2cccc(OCc3cscn3)c2)CCO1 (stereo not drawn) | -7.51
COCCN1CCCC1Cn1nc(C)cc1C (stereo not drawn) | 1.31
O=C([C@@H]1CC[C@@H]2[C@@H](CCN2CCOCc2ccccc2)O1)N1CCCC1 | -110
CC(NCc1ccc(OCC(N)=O)cc1)c1ccc(Cl)cc1Cl (stereo not drawn) | 13.1
CN(Cc1cccnc1)[C@@H]1CN(C(=O)NC2CC2)[C@@H]2CCCO[C@H]12 | 2.75
O=C(CN1CC(c2nc(-c3cccs3)no2)C1)NCC1CCCO1 (stereo not drawn) | -1.47
Cc1cc(C(=O)N2C[C@@H]3OCCN(CCN4CCCC4)[C@@H]3C2)c(C)o1 | -74.8
O=C1CC(c2ccccc2)C2(CCN(C(=O)c3ccncc3F)CC2)N1 (stereo not drawn) | -76.9
CS(=O)(=O)N1CCO[C@H]2[C@@H](Oc3ncccc3F)CC[C@@H]21 | -2.54
O=C(NCC1OCCc2cn(CC3CCOCC3)nc21)c1ccncc1 (stereo not drawn) | -78
CCOCc1nn(C)c2c1CN(Cc1cccs1)CC2 | -101
Cc1oncc1C(=O)N1CCc2ncnc(-c3cnn(C)c3)c2CC1 | 7.07
CC(C)CNC(=O)N1CC[C@@H]2CN(Cc3cccnc3)S(=O)(=O)[C@@H]2CC1 | -93.6
NC1(c2nc(C(F)(F)F)cc(=O)[nH]2)CCCC1 | 19.1
O=C(Nc1ccccc1)N1CCC(n2cc3[nH]cccc-3c2=O)CC1 | -3.73
COCCN1C(=O)[C@@H]2CC[C@H]1CN(S(=O)(=O)c1cccc(Cl)c1)C2 | 20.5
COc1ccc(C2CC(=O)c3c(O)cc(O)cc3O2)cc1O (stereo not drawn) | -2.66
